The data set can be described thus: Toxicity liver stage against HepG2, at 10uM. It is filed as cell-based. More on the design: test concentration 10 uM, cell line HepG2-A16-CD81EGFP. To be noted: human, HepG2-A16-CD81EGFP cells; read-out: INHIBITION
The method in brief: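 Uninfected HepG2-A16-CD81EGFP cells, 3 × 10^3 per well, 1536-well, plated on prespotted compound at 10 μM final, parasite-free screening media added to match infected plates; puromycin 10 μM positive, DMSO 0.5% negative; run in parallel with 48 h PbLuc assay at 37 °C, 5% CO2; viability by CellTiter-Glo luminescence, normalized to controls.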
In the case of `CSc1ccccc1C(=O)C1CCCN(Cc2ccccn2)C1` (configuration not stated), the cytotoxicity at 10 µM is -6.12%.

With `CSCCC(=O)N1CC[C@@H](N2CCN(c3ccccc3F)CC2)[C@H](O)C1`, the cytotoxicity at 10 µM is -91.4%.

Consider `CC(C)NC(=O)NC[C@H]1OC[C@@H](NCc2ccc(S(C)(=O)=O)cc2)[C@@H]1O`, for which the cytotoxicity at 10 µM turned out to be 6.7%.

Turning to `CN1CCC(N2CCOC[C@H]2c2nc(C(C)(C)C)c[nH]2)CC1`, the cytotoxicity at 10 µM was determined as 2.73%.

In the case of `CC(C)(C)CC(=O)N1CC[C@H]2NC(=O)N(Cc3ccccc3)C(=O)[C@H]21`, the cytotoxicity at 10 µM is -0.171%.

As for `Cc1ccc(CN2C[C@H](O)C[C@H]2c2nc(-c3ccc(F)cc3)no2)cc1`, the cytotoxicity at 10 µM is -0.456%.

Consider `COCCCNC(=O)Cn1c(C)cc(=O)n2nc(-c3cccs3)nc12`, for which the cytotoxicity at 10 µM amounted to 2.05%.

As to `Cc1ccc2oc(SCC(=O)NC(C)(C)C)nc2n1`, the cytotoxicity at 10 µM is -0.3%.

With `O=C(C1CC1)N1CCN2C[C@@H](CO)[C@H](c3ccccc3)[C@H]2C1`, the cytotoxicity at 10 µM turned out to be 8.52%.

Regarding `COC(=O)CNC(=O)Cn1ccc2cccc(OC)c21`, the cytotoxicity at 10 µM was -34.9%.

For `Cc1ccccc1NC(=O)NCC(C)(O)c1cccs1` (configuration not stated), the cytotoxicity at 10 µM turned out to be 8.5%.

As to `N#Cc1cccc(C(=O)N2CC(c3nc(-c4cccnc4)no3)C2)c1`, the cytotoxicity at 10 µM is -6.03%.

For the compound `O=C1[C@@H]2CCN(CC3CC3)C[C@@H]2OCCN1c1ccsc1`, the cytotoxicity at 10 µM was 10.5%.

Regarding `CC1c2ncc(Cn3cncn3)n2CCN1C(=O)N(C)C` (configuration not stated), the cytotoxicity at 10 µM was 0.267%.

For `COCC(=O)N1CC[C@H]2OCC[C@@]2(c2nc(C)no2)C1`, the cytotoxicity at 10 µM is -0.461%.

Consider `CCOc1cc(CNCCCn2ccnc2)cc(Cl)c1OC`, for which the cytotoxicity at 10 µM is -5.21%.

Regarding `CSc1ccc(NC(=O)Nc2ccc3c(c2)N(S(C)(=O)=O)CC3)cc1`, the cytotoxicity at 10 µM is 48.5%.

In the case of `CN1CCCc2c1nc1c(c2N)CCC1`, the cytotoxicity at 10 µM stood at 10.2%.

On to `Cc1cnc(NC(=O)C(C)n2ccc(C(F)(F)F)n2)s1` (configuration not stated), for which the cytotoxicity at 10 µM stood at 1.75%.

Consider `Cc1cc(=O)n2c3c(cc(S(=O)(=O)NC4CC4)cc13)CCC2`, for which the cytotoxicity at 10 µM is -32.3%.

Consider `O=S(=O)(c1cc(F)ccc1F)n1cc(Cl)cn1`, for which the cytotoxicity at 10 µM is 4.52%.

`CN(CCc1cn[nH]c1)C(=O)CCc1ccc(Cl)cc1`: the cytotoxicity at 10 µM was 1.82%.

On to `COc1ccccc1C1Cn2c(C)cnc2CN1Cc1ccc(C)nc1` (configuration not stated), for which the cytotoxicity at 10 µM was -3.18%.

As to `CN1CCCC(Cc2ccnc3ccncc23)CC1` (configuration not stated), the cytotoxicity at 10 µM was -0.336%.

As to `O=C(Nc1cccnc1N1CCSCC1)c1ccc2c(c1)OCO2`, the cytotoxicity at 10 µM is -6.14%.

`O=C(NCCCn1cccn1)C1COCC(=O)N1Cc1ccccc1` (configuration not stated): the cytotoxicity at 10 µM is -8.57%.

`Cc1ccccc1-n1ccnc1S(=O)(=O)Cc1nsc(N(C)C)n1`: the cytotoxicity at 10 µM was 2.56%.

For `CC(C)c1ccc(CNC(c2ccc(F)cn2)C(C)C)cc1` (configuration not stated), the cytotoxicity at 10 µM is -4.45%.

Turning to `Cc1nc(COC(=O)c2cccc3c2OCCO3)cs1`, the cytotoxicity at 10 µM came out at 1.4%.

Take `COC1CCN(S(=O)(=O)N2CCCC2c2ccco2)CC1` (configuration not stated): the cytotoxicity at 10 µM came to 11%.

In the case of `Cc1nc(CN(C)C2CCN(CC(=O)N(C)CCC#N)C2)no1` (configuration not stated), the cytotoxicity at 10 µM is -3.6%.

Consider `COc1cc(CNCCC(N)=O)c2c(c1)CC(C)O2` (configuration not stated), for which the cytotoxicity at 10 µM was 8.41%.

As for `CCC(C#N)NC(=O)CCCOc1cccc(C(C)=O)c1` (configuration not stated), the cytotoxicity at 10 µM was -35.1%.

`CCc1csc(C2CCCN(C(=O)c3ccc(=O)n(C)n3)C2)n1` (configuration not stated): the cytotoxicity at 10 µM is -44.1%.

With `CNC(=O)CS(=O)(=O)NC1CCC(C)CC1` (configuration not stated), the cytotoxicity at 10 µM is -8.18%.

In the case of `N#CCCN(C(=O)CCc1cccnc1)c1ccc2c(c1)OCCO2`, the cytotoxicity at 10 µM was -5.34%.

With `O=C1CN(c2ccc(C(=O)N3CCc4ccccc43)cn2)CCN1`, the cytotoxicity at 10 µM stood at 2.66%.

With `CCCn1nnnc1COC(=O)C1COc2ccccc2O1` (configuration not stated), the cytotoxicity at 10 µM was determined as 3.72%.

Turning to `O=C1N(CC2CC2)C(c2cncs2)NC12CCCC2` (configuration not stated), the cytotoxicity at 10 µM is -3.84%.

As for `O=C(Nc1ccccc1)C1CCN(C(=O)COc2ccccc2F)CC1`, the cytotoxicity at 10 µM came out at 8.94%.

Turning to `CC(C)N(C)CC(=O)Nc1ccc(-n2ccc(C(N)=O)n2)cc1`, the cytotoxicity at 10 µM is -3.54%.

As for `CN(Cc1cccc(C(N)=O)c1)c1ncc(C(N)=O)cc1Cl`, the cytotoxicity at 10 µM was -3.73%.

Turning to `CN(Cc1ccc2c(c1)OCO2)C(=O)c1ccn(C)c(=O)c1`, the cytotoxicity at 10 µM was found to be 3.01%.

Turning to `COc1ccc(OC)c(C(C)NC(=O)Nc2nnc(C)s2)c1` (configuration not stated), the cytotoxicity at 10 µM stood at 14.7%.

Regarding `CC(NC(=O)Cc1ccccc1F)C(=O)N1CCS(=O)(=O)CC1` (configuration not stated), the cytotoxicity at 10 µM stood at 8.68%.

`COCCN(Cc1ccc(F)cc1Cl)C(=O)c1cc(C)no1`: the cytotoxicity at 10 µM turned out to be 8.75%.

In the case of `CN(Cc1ccccc1NCc1cccnc1)C(=O)c1cccs1`, the cytotoxicity at 10 µM is 0.205%.

Turning to `CN1CC(NC(=O)Cc2csc(C(C)(C)C)n2)CCC1=O` (configuration not stated), the cytotoxicity at 10 µM stood at 1.82%.

With `CCOc1ccc(CNC(=O)N(C)Cc2ncnn2C)cc1C`, the cytotoxicity at 10 µM is -16%.

Consider `Cc1ccc(C2CCCCCN2CCCS(C)(=O)=O)o1` (configuration not stated), for which the cytotoxicity at 10 µM is -4.3%.

As for `CN(Cc1cnn(C)c1)C(CO)c1cccc(Br)c1` (configuration not stated), the cytotoxicity at 10 µM was -2.86%.

Consider `CC(NCc1cnn(C)c1)c1ccc(OCc2nccn2C)cc1` (configuration not stated), for which the cytotoxicity at 10 µM was -7.16%.

In the case of `O=C(CNc1cccc(CC(F)(F)F)c1)NCc1ccco1`, the cytotoxicity at 10 µM was -46.3%.

As for `CN(C)Cc1ccc(CNC(=O)NCC2(C)CCCS2)cc1` (configuration not stated), the cytotoxicity at 10 µM was -12.9%.

Consider `CC(C)n1nccc1NC(=O)CN1CCc2sccc2C1`, for which the cytotoxicity at 10 µM was 0.583%.

With `CCOC(C)c1noc(CN(C)C(=O)c2ccncc2)n1` (configuration not stated), the cytotoxicity at 10 µM worked out at 14.5%.

As for `O=C(NC1CCc2ccccc2C1)N1CCN(C(=O)C2CCC2)CC1` (configuration not stated), the cytotoxicity at 10 µM is -5.59%.

Consider `Cc1nc(CN2CCC3(C2)CN(C(=O)c2ccc[nH]2)C3)cs1`, for which the cytotoxicity at 10 µM was -112%.

For the compound `Cc1cccc(S(=O)(=O)N2C[C@@H]3C[C@@H](c4nc(C)no4)O[C@@H]3C2)c1`, the cytotoxicity at 10 µM is -1.05%.

In the case of `Cn1ccc(-c2cc(C(=O)N3CCCCC3)c3ccccn23)n1`, the cytotoxicity at 10 µM is -45.7%.

With `O=C1NC2(CCN(Cc3cccnc3)CC2)CC1c1ccncc1` (configuration not stated), the cytotoxicity at 10 µM was determined as 5.33%.

As for `Nc1cc(C(=O)N2CCCC(C(=O)CCc3ccccc3)C2)ccn1` (configuration not stated), the cytotoxicity at 10 µM is -6.97%.

On to `COCCc1nc(CSc2ccncc2)n(C)n1`, for which the cytotoxicity at 10 µM is -5.93%.

Take `Cc1ccc2cc(CN(C)Cc3ccncn3)c(=O)[nH]c2c1`: the cytotoxicity at 10 µM came out at 10.3%.

As for `CCCc1nc(C)c(CNc2nc(C)nc3oc(C)nc23)s1`, the cytotoxicity at 10 µM is -44.6%.

Consider `CCC1CCC(NCCN2CCOCC2)CC1` (configuration not stated), for which the cytotoxicity at 10 µM came to 3.62%.

`CCCC(=O)N(Cc1ccncc1)C(C)CC` (configuration not stated): the cytotoxicity at 10 µM stood at 9.66%.

As to `CC(C)[C@H]1CN(c2cnccn2)C[C@@H]1NC(=O)C1(C#N)CCOCC1`, the cytotoxicity at 10 µM was -6.35%.

Take `CN(C)CCn1ccnc1C1CCCN(c2nccc3ccccc23)C1` (configuration not stated): the cytotoxicity at 10 µM is -7.55%.

Take `COc1cccc(OCCN2CC[C@@](O)(C3CCOCC3)[C@H](C)C2)c1`: the cytotoxicity at 10 µM is -7.03%.

In the case of `Cc1nccn1CCCN1CCCC(c2ccccc2)C1` (configuration not stated), the cytotoxicity at 10 µM was -24.8%.

`Cc1nccn1CCN(C)C(=O)C1CCN(C(=O)C2CCCC2)CC1`: the cytotoxicity at 10 µM is -4.06%.

With `CC[C@@H](CO)NC(=O)c1cc(COc2ccc(OC)cc2Cl)[nH]n1`, the cytotoxicity at 10 µM was -34.4%.

Turning to `O=C(Nc1ccc(S(=O)(=O)Nc2ccccc2)cc1)N1CCCC1`, the cytotoxicity at 10 µM worked out at 10.9%.

Regarding `COC(=O)NCC(=O)N(C)Cc1csc(-c2cccs2)n1`, the cytotoxicity at 10 µM is -2.67%.

Regarding `CN1CC2(CCN(c3ncnc4c3CCNC4)CC2)OC1=O`, the cytotoxicity at 10 µM is -3.2%.

As for `CN(Cc1cn(C2CCNCC2)nn1)CC1CCCO1` (configuration not stated), the cytotoxicity at 10 µM was -4.76%.

Regarding `CN1CCC(Oc2ccc(-n3ccnc3-c3ccncc3)cc2)CC1`, the cytotoxicity at 10 µM is -3.05%.

On to `c1ccc2c(c1)CC(N1CCCN(Cc3cccc4nonc34)CC1)C2`, for which the cytotoxicity at 10 µM is -2.37%.

Consider `Cc1nc(CN2CCCC2c2noc(C3CC3)n2)oc1C` (configuration not stated), for which the cytotoxicity at 10 µM is -8.13%.

Turning to `CCc1ccc(CNc2cc(N3CCCC3CO)ncn2)s1` (configuration not stated), the cytotoxicity at 10 µM was -13%.

`COc1ncccc1NC(=O)NC1CCOc2ccccc21` (configuration not stated): the cytotoxicity at 10 µM is -7.62%.

On to `Cc1ccc(C(=O)N2CCC(Oc3ccc(F)cc3F)CC2)c(=O)[nH]1`, for which the cytotoxicity at 10 µM is 7.63%.

On to `O=C(Cc1n[nH]c2ccccc12)N1CCC(Nc2cccnn2)CC1`, for which the cytotoxicity at 10 µM was -7.44%.

Take `c1nc(CCC2CCCN2)cc(N2CCCOCC2)n1` (configuration not stated): the cytotoxicity at 10 µM came to 3.91%.

For the compound `CN(C)C(=O)C1OC2(CCN(c3ncc(F)cn3)CC2)c2ccccc21` (configuration not stated), the cytotoxicity at 10 µM was 6.27%.

For the compound `O=C(NCC1OCCc2cn(CC3CCOCC3)nc21)c1ccsc1` (configuration not stated), the cytotoxicity at 10 µM came out at 4.84%.

For the compound `Cn1ncc2c1CN(Cc1ccccc1F)CC2COCC1CC1` (configuration not stated), the cytotoxicity at 10 µM is 1.47%.

For the compound `CN(Cc1cccnc1)C1CC2(CCN(c3ncc(F)cn3)CC2)C1`, the cytotoxicity at 10 µM was 18%.

On to `FC1(F)CCN(Cc2ccncc2)CC12CCN(Cc1ccccn1)C2` (configuration not stated), for which the cytotoxicity at 10 µM turned out to be 10.2%.

`c1ccn(Cc2noc3c2CN(Cc2ccsc2)CC3)c1`: the cytotoxicity at 10 µM is 9.37%.

As for `Cn1cnc(S(=O)(=O)N2C[C@H]3CN(Cc4cccnc4)C[C@H]3C2)c1`, the cytotoxicity at 10 µM is 8.46%.

Consider `Cc1cc(S(=O)(=O)NCC(C)(C)N)c(F)cc1F`, for which the cytotoxicity at 10 µM is 3.8%.

For the compound `Cc1cc(C(=O)N2CCC3(CC2)C(=O)N(C)CCN3CC(C)C)c(C)o1`, the cytotoxicity at 10 µM was -112%.

Take `Cn1nnc2c1C(COCc1ccccn1)CN(Cc1ccoc1)C2` (configuration not stated): the cytotoxicity at 10 µM is 5.94%.

Take `CN1CC(=O)N(c2ccccc2)CC12CCN(CC1CC1)C2` (configuration not stated): the cytotoxicity at 10 µM came out at 4.42%.

`CO[C@@H]1CCN(S(=O)(=O)c2cn(C)cn2)[C@H]1Cc1cnn(C)c1`: the cytotoxicity at 10 µM stood at 4.56%.

Source of the values: ChEMBL document CHEMBL4513216, “Probing the Open Global Health Chemical Diversity Library for Multistage-Active Starting Points for Next-Generation Antimalarials” (ACS Infect Dis, 2020).
